From PMC2943143 (Biochemical pharmacology, 2010)
“And” between values parts separate entries of the source, which are not always exact repeats. Equal values may be shown once.

Key:
[1] = target: Aminopeptidase N; conditions: read-out: IC50, Aminopeptidase N; cited from earlier work
[2] = target: mouse IMP dehydrogenase (type II) (Mus musculus, UniProt P24547); assay: IMP dehydrogenase assay; type: biochemical; conditions: highest tested concentration 1 μM, supplemental Fig. S1B
[3] = test system: H^+, K^+- ATPase; conditions: cited from earlier work
[4] = target: Klenow fragment of E. coli pol I (Escherichia coli, UniProt P00582); assay: Pol assay, Klenow fragment of E. coli pol I; type: biochemical; conditions: supplemental Fig. S1A
Summary of the method: (§1)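 Test compound was dissolved in DMSO and sonicated 30 s. It was preincubated with enzyme (0.05 unit final) in 50 mM Tris-HCl pH 7.5, 1 mM DTT, 50% glycerol and 0.1 mM EDTA at 0 °C for 10 min. This was added to each enzyme's standard reaction mix with poly(dA)/oligo(dT)18 (A/T = 2/1) template-primer and dTTP substrate, then incubated at 37 °C for 60 min. Activity is given as % of inhibitor-free control.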

[5] = target: mouse pol ι (Mus musculus, UniProt Q6R3M4); assay: Pol assay, mouse pol ι; type: biochemical
Sequence of mouse pol ι (Q6R3M4 whole entry): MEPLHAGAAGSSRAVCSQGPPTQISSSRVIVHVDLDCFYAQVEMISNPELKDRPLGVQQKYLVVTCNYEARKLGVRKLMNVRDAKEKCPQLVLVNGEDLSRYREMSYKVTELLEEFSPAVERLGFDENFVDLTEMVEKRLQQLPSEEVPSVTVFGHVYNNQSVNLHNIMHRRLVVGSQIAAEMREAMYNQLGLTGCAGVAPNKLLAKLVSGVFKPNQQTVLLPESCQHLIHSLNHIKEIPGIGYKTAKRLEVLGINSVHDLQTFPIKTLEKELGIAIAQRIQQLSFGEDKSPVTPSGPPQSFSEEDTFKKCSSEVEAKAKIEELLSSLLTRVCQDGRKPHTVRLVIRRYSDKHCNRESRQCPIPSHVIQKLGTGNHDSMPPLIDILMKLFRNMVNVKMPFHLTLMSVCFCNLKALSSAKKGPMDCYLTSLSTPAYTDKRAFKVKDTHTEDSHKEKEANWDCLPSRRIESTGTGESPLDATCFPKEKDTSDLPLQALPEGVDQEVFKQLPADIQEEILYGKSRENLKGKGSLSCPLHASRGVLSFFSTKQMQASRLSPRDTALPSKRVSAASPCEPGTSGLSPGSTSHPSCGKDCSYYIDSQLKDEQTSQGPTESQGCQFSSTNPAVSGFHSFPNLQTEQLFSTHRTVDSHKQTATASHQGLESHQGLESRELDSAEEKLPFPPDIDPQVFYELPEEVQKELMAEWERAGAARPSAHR
Summary of the method: as §1

[6] = target: human pol δ (Homo sapiens, UniProt P28340); assay: Pol assay, human pol δ; type: biochemical
Sequence of human pol δ (P28340 whole entry): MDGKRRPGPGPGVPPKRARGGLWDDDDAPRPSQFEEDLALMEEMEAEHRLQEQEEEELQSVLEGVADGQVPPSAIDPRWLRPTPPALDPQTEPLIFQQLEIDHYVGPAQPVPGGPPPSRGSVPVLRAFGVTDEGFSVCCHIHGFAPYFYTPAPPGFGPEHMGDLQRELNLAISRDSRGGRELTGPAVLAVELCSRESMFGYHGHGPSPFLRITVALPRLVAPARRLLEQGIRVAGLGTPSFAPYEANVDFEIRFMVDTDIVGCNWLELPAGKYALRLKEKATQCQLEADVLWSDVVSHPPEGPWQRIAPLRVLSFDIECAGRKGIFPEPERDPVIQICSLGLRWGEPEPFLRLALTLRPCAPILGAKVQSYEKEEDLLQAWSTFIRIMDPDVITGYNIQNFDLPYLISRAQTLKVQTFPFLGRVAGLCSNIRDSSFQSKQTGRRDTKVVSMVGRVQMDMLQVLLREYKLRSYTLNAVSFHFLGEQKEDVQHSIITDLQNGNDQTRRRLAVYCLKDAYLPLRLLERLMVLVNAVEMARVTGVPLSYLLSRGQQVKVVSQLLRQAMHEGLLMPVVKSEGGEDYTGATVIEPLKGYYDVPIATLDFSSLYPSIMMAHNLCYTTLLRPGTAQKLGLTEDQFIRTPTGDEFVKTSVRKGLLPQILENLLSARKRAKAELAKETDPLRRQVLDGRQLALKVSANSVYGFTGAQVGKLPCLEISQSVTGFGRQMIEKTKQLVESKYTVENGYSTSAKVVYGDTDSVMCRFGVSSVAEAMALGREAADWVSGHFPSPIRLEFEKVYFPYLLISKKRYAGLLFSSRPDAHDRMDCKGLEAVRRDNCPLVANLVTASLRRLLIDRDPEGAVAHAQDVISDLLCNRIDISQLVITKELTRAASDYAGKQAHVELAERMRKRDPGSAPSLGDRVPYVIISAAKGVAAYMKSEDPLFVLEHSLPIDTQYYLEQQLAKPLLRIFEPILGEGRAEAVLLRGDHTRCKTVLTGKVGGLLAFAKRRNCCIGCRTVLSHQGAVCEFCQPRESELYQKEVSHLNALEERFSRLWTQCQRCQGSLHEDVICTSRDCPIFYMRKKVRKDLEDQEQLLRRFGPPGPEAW
Summary of the method: as §1

[7] = target: del-2 pol λ (245–575) (Homo sapiens, UniProt Q9UGP5); assay: Pol assay, del-2 pol λ mutant; type: biochemical
Sequence of del-2 pol λ (245–575) (Q9UGP5 245-575): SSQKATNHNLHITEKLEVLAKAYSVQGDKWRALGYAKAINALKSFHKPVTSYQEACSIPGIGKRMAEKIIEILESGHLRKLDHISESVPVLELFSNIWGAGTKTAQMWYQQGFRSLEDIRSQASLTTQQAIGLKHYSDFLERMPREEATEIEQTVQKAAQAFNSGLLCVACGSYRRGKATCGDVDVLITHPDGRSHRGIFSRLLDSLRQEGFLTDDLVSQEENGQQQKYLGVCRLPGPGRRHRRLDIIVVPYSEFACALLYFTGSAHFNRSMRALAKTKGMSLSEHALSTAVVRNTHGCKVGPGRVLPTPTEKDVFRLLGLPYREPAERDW
Summary of the method: as §1

[8] = test system: human PCa PC-3 cells; conditions: i.p. injection, every other day, 25 mg/kg, nude mice; cited from earlier work
[9] = test system: isolated nuclei; conditions: cited from earlier work
[10] = target: Taq pol (Thermus aquaticus, UniProt P19821); assay: Pol assay, Taq pol; type: biochemical; conditions: supplemental Fig. S1A
Summary of the method: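 Taq polymerase used poly(dA)/oligo(dT)18 (A/T = 2/1) template-primer and dTTP substrate. Test compound in sonicated DMSO was preincubated with enzyme (0.05 unit final) in 50 mM Tris-HCl pH 7.5, 1 mM DTT, 50% glycerol and 0.1 mM EDTA at 0 °C for 10 min. The mixture was then added to standard reaction mix and incubated at 74 °C for 60 min. Activity is given as % of untreated control.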

[11] = target: human topoisomerase II (Homo sapiens, UniProt P11388); assay: DNA topoisomerase II assay; type: biochemical; conditions: highest tested concentration 1 μM, supplemental Fig. S1B
Sequence of human topoisomerase II (P11388 whole entry): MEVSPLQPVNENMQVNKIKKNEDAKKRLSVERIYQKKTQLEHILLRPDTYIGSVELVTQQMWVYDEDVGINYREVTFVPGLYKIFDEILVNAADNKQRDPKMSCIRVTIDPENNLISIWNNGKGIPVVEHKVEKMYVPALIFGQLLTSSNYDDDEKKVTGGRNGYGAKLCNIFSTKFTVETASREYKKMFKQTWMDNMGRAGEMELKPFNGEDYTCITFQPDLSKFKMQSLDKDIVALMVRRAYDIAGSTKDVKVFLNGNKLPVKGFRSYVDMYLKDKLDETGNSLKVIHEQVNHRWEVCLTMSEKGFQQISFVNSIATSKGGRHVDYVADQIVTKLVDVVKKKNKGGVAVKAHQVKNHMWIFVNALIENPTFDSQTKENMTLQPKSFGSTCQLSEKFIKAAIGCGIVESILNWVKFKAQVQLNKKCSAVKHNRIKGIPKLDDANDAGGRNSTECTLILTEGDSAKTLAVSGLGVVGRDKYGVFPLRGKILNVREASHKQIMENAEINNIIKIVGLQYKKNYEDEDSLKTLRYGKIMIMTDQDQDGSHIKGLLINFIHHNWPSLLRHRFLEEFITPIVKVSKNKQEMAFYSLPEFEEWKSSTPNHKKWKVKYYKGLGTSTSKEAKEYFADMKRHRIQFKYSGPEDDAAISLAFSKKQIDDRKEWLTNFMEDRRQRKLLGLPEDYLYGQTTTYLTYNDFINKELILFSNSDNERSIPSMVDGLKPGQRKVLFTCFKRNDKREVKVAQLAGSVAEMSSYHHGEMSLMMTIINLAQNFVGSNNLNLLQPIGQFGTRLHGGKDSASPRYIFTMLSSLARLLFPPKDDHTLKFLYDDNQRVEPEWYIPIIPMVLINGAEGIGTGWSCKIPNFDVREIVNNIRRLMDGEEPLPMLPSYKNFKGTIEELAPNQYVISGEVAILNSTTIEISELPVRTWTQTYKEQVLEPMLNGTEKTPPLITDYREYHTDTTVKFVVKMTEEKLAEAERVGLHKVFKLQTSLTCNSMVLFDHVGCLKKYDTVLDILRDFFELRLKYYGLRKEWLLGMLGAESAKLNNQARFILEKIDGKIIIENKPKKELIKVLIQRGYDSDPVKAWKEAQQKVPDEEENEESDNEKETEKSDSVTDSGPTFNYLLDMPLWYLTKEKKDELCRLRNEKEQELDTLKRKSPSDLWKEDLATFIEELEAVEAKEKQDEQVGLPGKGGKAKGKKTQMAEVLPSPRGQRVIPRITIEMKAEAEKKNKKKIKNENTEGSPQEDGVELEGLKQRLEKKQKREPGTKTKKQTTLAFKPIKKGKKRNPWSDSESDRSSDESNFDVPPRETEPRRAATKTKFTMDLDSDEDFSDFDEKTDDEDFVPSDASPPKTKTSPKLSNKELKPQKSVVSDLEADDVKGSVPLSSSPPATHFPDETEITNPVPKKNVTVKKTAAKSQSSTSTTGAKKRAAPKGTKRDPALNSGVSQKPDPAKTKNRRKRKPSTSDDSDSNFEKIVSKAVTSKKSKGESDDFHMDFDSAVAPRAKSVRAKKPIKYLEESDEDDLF
Summary of the method: (§2)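 Topoisomerases I and II were purified from human placenta, and DNase I came from bovine pancreas. Each activity was measured in a standard assay following the supplier's specifications.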

[12] = target: human topoisomerase I (Homo sapiens, UniProt P11387); assay: DNA topoisomerase I assay; type: biochemical; conditions: highest tested concentration 1 μM, supplemental Fig. S1B
Sequence of human topoisomerase I (P11387 whole entry): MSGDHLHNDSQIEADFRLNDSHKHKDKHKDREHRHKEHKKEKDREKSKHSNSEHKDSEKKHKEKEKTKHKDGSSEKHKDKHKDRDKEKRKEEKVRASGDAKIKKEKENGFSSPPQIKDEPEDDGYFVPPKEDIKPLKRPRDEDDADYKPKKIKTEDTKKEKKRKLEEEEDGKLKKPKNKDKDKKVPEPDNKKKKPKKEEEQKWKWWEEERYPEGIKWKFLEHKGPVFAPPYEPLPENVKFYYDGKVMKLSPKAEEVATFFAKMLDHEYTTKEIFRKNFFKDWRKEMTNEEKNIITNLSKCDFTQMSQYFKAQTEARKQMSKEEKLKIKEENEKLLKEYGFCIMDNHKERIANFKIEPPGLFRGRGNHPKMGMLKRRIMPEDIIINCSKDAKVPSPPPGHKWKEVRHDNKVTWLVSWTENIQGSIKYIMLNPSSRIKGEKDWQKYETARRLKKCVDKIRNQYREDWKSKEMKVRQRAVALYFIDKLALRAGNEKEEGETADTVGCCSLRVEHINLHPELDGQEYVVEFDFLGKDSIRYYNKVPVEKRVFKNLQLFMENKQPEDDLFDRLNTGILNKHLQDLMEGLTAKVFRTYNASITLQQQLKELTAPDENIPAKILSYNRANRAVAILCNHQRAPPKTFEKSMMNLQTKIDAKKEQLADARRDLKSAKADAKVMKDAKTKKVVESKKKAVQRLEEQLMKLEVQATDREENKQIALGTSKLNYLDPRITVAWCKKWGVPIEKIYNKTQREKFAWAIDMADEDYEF
Summary of the method: as §2

[13] = target: Angiotensin converting enzyme; conditions: read-out: IC50, Angiotensin converting enzyme; cited from earlier work
[14] = target: T1, calf pol α (Bos taurus, UniProt A0AAA9TD94); assay: Pol assay, calf pol α; type: biochemical; conditions: for Ki: pol α, Dixon plot
T1 sequence (A0AAA9TD94 1-1441): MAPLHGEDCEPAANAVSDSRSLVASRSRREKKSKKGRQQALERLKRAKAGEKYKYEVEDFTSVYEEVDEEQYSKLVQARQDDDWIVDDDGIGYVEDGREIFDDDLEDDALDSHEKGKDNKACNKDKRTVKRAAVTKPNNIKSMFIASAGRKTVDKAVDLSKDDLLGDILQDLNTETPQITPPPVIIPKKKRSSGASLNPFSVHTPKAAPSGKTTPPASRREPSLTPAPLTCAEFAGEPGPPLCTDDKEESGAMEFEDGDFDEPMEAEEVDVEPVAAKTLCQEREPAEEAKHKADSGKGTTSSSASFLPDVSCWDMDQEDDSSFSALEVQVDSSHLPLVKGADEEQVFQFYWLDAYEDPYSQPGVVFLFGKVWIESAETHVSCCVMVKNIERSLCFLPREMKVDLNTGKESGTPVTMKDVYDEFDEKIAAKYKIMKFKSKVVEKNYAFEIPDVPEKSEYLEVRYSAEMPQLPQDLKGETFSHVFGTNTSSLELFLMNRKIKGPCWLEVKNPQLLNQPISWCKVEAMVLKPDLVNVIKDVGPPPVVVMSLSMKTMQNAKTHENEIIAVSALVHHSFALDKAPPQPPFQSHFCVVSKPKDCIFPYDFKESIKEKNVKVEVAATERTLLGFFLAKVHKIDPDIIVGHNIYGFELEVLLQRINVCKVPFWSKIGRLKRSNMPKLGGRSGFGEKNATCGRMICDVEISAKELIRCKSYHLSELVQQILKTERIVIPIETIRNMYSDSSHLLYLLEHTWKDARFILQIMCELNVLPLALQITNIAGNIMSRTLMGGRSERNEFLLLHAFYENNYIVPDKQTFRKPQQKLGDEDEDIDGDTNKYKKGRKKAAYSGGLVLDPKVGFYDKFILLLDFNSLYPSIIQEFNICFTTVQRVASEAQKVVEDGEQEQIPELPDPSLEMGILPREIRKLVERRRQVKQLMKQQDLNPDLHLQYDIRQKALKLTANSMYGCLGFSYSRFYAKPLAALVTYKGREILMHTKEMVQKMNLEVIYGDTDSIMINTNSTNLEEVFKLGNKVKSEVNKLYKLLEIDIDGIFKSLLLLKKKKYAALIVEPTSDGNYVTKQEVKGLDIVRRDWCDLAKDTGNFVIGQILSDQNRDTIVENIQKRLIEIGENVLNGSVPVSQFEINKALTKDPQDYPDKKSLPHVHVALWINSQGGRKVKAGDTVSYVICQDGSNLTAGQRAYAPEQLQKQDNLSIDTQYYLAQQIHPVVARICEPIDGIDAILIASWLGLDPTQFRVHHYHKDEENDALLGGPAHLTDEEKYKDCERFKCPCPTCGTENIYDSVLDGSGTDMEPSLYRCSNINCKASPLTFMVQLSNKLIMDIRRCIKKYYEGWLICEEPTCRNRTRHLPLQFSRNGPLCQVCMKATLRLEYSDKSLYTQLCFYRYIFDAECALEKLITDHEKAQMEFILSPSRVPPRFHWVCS
Summary of the method: as §1

Sequence of mouse IMP dehydrogenase (type II) (P24547 whole entry): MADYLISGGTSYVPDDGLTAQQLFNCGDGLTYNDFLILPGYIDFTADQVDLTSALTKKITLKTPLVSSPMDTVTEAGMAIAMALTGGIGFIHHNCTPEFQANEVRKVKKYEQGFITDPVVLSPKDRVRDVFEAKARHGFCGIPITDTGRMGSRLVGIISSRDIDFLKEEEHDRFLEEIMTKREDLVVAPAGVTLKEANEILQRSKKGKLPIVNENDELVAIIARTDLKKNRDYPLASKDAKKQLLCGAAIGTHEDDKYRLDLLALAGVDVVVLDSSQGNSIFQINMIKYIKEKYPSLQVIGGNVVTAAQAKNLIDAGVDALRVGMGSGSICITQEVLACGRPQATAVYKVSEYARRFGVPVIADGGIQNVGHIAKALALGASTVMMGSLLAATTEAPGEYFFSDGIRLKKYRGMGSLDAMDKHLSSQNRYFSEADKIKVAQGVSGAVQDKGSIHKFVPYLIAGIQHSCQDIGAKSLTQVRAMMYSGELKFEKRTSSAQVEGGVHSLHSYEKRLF

## O=C(OC[C@H]1O[C@@H](OC(=O)c2cc(O)c(O)c(O)c2)[C@H](OC(=O)c2cc(O)c(O)c(O)c2)[C@@H](OC(=O)c2cc(O)c(O)c(O)c2)[C@@H]1OC(=O)c1cc(O)c(O)c(O)c1)c1cc(O)c(O)c(O)c1 [PGG, 1,2,3,4,6-penta-O-galloyl-β-D-glucose]
[1]
  IC50: 6.5 µM
[2]
  effect on mouse IMP dehydrogenase (type II) activity: did not suppress
[3]
  Mode of Inhibition, H^+, K^+- ATPase: Non-competitive for K^+
[3]; read-out: IC50, H^+, K^+- ATPase
  IC50: 0.166 µM
[4]
  effect on Klenow fragment of E. coli pol I activity: not influenced
[5]
  IC50: 0.03 to 0.045 µM
[5]; 100 and 1,000 nM PGG, Fig. 1C
  effect on pol ι activity: significantly inhibit
[6]; 100 and 1,000 nM PGG, Fig. 1C
  effect on pol δ activity: significantly inhibit
[6]; IC50, pol δ, range stated for replicative pols (α, δ and ε) together
  IC50: < 0.1 µM and 0.013 to 0.066 µM
[7]
  IC50: 0.117 µM
[8]
  growth of PC-3 cells inoculated into the tibia: positive inhibitory efficacy
[9]
  inhibition of DNA replicative synthesis compared with aphidocolin: superior efficacy
[10]
  effect on Taq pol activity: not influenced
[11]
  effect on human topoisomerase II activity: did not suppress
[12]
  effect on human topoisomerase I activity: did not suppress
[13]
  IC50: 73.1 µM
[14]; 5 nM PGG
  apparent Vmax of pol α, DNA template-primer, decreased to: 32.2%
[14]; 10 nM PGG
  apparent Vmax of pol α, DNA template-primer, decreased to: 18.9%
[14]; 15 nM PGG
  apparent Vmax of pol α, DNA template-primer, decreased to: 13.6%
[14]; 15 nM PGG (29.2 without PGG)
  apparent Vmax of pol α for the dNTP substrate: 3.77 pmol/h
[14]; 100 and 1,000 nM PGG, Fig. 1C
  effect on pol α activity: significantly inhibit
[14]; IC50, pol α, poly(dA)/oligo(dT)18 and dTTP, 0.05 unit enzyme
  IC50: 0.013 µM
[14]; for the DNA template-primer
  Ki: 0.0025 µM
[14]; for the dNTP substrate
  Ki: 0.0022 µM
[14]; Lineweaver-Burk plots
  Mode of Inhibition, pol α, DNA template-primer: Non-competitive for DNA template-primer
  Mode of Inhibition, pol α, dNTP: Non-competitive for dNTP
[14]; PGG 10 and 100 nM, supplemental Table S1
  effect of 0.05% NP-40 on the inhibitory effect on pol α: not reversed
[14]; poly(rC) 50 μM, BSA 200 μg/ml
  effect of poly(rC) or BSA on the inhibitory effect on pol α: neither poly(rC) nor BSA influenced
